Usually IC50 stands for the concentration needed to halve the response being measured. Lower therefore signals inhibition by little substance.

This assay deals with T1, Tyrosine-protein phosphatase non-receptor type 1 (Homo sapiens, UniProt P18031).
T1 sequence (P18031 whole entry): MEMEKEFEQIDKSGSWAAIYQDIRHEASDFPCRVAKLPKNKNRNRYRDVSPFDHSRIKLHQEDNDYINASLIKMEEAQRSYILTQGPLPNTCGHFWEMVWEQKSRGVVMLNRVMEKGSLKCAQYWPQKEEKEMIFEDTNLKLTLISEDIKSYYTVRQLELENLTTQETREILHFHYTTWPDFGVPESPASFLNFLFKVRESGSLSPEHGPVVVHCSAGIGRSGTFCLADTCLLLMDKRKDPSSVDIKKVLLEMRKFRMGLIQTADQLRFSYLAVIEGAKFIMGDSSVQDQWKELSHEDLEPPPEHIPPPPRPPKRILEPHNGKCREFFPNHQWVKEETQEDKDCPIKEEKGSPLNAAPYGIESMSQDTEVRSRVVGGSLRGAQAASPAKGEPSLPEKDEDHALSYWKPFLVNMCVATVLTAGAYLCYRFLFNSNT
Nature of the assay: Inhibition of human Protein-tyrosine phosphatase 1B (PTP1B) dephosphorylation of insulin receptor peptide. The procedure, abridged:
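Human recombinant PTP1B (residues 1-322) with 50 µM phosphopeptide substrate, room temperature, stopped with malachite green reagent, absorbance read at 620 nm. Docking-set assay: 1 nM enzyme in 25 mM HEPES pH 7.4, 125 mM NaCl, 1 mM EDTA, 10% glycerol, 10 mM DTT, no albumin, 10 min, DMSO below 10%, triplicates. HTS assay: 0.9 nM enzyme, pH 7.0, 0.03% BSA, 60 min.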
The molecule `O=C(O)c1ccc(/C=C2/SC(=S)N(Cc3ccccc3)C2=O)cc1` yielded an IC50 of 21.6 µM.

`Oc1cccc(-c2nc(-c3ccc(-c4ccccc4)cc3)c(-c3ccc(-c4ccccc4)cc3)[nH]2)c1` came in with an IC50 of 8.6 µM. Against the preceding molecule, the IC50 is about 2.5-fold lower. `O=C(Nc1ccccc1)Nc1cc(-c2ccc(Cl)cc2)nn1-c1ccccc1` yielded an IC50 of 12 µM.

Regarding `O=C(O)c1ccc(N2C(=O)/C(=C\C=C\c3ccccc3)SC2=S)cc1`, the midpoint of inhibition, the IC50, lay at 4.4 µM. The same measure for `CC1=NN(c2cccc(Cl)c2)C(=O)/C1=C\c1ccc(-c2ccc(C(=O)O)c(Cl)c2)o1`: 19.3 µM.

As for `CCOc1cc(/C=C2/N=C(c3ccc4c(c3)OCO4)OC2=O)cc(Cl)c1OC(C)=O`, the IC50 came out at 35 µM. The same measure for `CSc1[nH]nc(NC(=O)c2ccc(Cl)c(Cl)c2)c1S(=O)(=O)c1ccc(Cl)cc1`: 63.9 µM; for `O=C1NC(=O)C(=Cc2ccc(Sc3nc4ccc([N+](=O)[O-])cc4s3)c([N+](=O)[O-])c2)C(=O)N1`: 4.1 µM; for `O=C(Nc1ccc(O)cc1)/C(=C/c1c[nH]c2ccccc12)NC(=O)c1ccccc1`: 21.5 µM. Take `O=C(O)c1ccc(-c2ccc(/C=C3/S/C(=N\c4ccccc4)N(c4ccccc4)C3=O)o2)cc1O`: the midpoint of inhibition, the IC50, lay at 9 µM. The same measure for `COC(=O)c1ccc2nc(NC(=O)COC(=O)c3ccc(Br)o3)sc2c1`: 34.4 µM.

The values are drawn from ChEMBL document CHEMBL1135419, “Molecular docking and high-throughput screening for novel inhibitors of protein tyrosine phosphatase-1B” (J Med Chem, 2002).
